Screens: PubChem, several laboratories
Sampled rows, rich in hits. Any-hit rate of the full collection: about 2%.
HSV augment: HSV replication enhancement | maximum fold increase | HSV replication augmentation in cells, fold increase | 220,000 compounds, 0.005% hits; in the data active = maximum fold increase above about 1.5; tested in PC3 cells
Furin inhibitor: blocks human furin protease activity. P09958. 220,000 compounds, 0.061% hits. purified furin, fluorogenic substrate cleavage. inhibition, % at 20 µM or 30 µM; in the data active = inhibition above about 25%
Target sequence (P09958 108-714 limits assumed): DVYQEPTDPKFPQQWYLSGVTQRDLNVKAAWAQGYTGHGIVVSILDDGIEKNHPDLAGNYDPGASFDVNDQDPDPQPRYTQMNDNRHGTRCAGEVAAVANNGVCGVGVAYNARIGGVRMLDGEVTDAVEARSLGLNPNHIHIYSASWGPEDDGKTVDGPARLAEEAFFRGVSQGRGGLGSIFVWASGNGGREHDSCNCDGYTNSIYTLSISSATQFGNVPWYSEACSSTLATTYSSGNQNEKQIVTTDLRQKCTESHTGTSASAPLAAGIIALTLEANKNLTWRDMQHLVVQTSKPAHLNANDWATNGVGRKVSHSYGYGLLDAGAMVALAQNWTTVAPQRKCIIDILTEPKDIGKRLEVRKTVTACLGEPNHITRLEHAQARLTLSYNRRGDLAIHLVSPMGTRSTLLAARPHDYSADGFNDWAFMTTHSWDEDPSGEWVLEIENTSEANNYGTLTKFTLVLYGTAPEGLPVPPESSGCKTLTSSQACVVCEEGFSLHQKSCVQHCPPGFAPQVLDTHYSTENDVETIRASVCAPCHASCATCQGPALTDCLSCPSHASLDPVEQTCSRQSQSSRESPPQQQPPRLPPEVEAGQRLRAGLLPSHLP
Dynein transport: dynein cargo transport inhibition; z-score, hits read low; 3617.4 mouse cells, GR-EGFP nuclear translocation imaging; test concentration mostly 20 µM; stimulated with dexamethasone, 1 µM; hits give low values; 220,000 compounds, 0.47% hits; AID 1381;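 active = plate z-score of nuclear minus cytoplasmic receptor signal below a set negative limit, without overly bright fluorescence or cell loss, cut at about -3.5 in these data, passing the limit was not always enough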;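 note: z-score of nuclear minus cytoplasmic ring GR-EGFP intensity difference per well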
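Also added – dexamethasone, 1.0 µM final · Buffer or medium – tet-free, stripped-serum medium · Schedule – induction 48 h, compound 1 h, agonist 30 min · Detection – formaldehyde fixation, Hoechst nuclear stain, 10x automated fluorescence imaging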
Autophagy HCS: autophagy modulation, high-content screen; 190,000 compounds, 0.98% hits; MEF GFP-LC3 puncta imaging; test concentration mostly 10 µM; AID 463193; calls only at 10 µM (by protocol);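 active = percentage of spot-positive cells more than 3 SD above its plate mean, without a fluorescence outlier flag or 80% toxicity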;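 note: spot-positive cell cutoff set from DMSO-treated cells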
Insulin prom inh: TRM-6 insulin promoter activity inhibition; TRM-6 cells (human fetal islet line), insulin promoter-eGFP reporter, imaging; reporter expression induced with tamoxifen; inhibition, % at 2 µM; 130,000 compounds, 0.9% hits; AID 1273;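 active = inhibition above the mean plus 3 SD, with well images judged a real hit on visual review, cut at about 60% in these data, passing the limit was not always enough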
Insulin prom up: MIN6 insulin promoter up-regulation; MIN6 insulin promoter-GFP reporter, high-content imaging; hits give high values; z-score at 5 µM; 190,000 compounds, 0.3% hits;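 active = z-score above 3 at 5 µM with at least 500 cells counted in the well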
* marks the source's active call; other numbers are inactive results; i = inactive; ? = inconclusive; · = not tested or not shown; + = active, no number.

SMILES	HSV augment	Furin inhibitor	Dynein transport	Autophagy HCS	Insulin prom inh	Insulin prom up
CCn1c(=O)cc(SCC(=O)Nc2ccc(C)cn2)c2ccccc21	i	-11	-0.3	+	·	0.34
COc1ccc(NC(=S)NNc2ccc([N+](=O)[O-])cc2S(=O)(=O)Nc2ccc(C)cc2C)cc1	i	-10	-0.18	i	-21	·
O=C(Nc1cccnc1)c1ccc(COc2ccccc2Br)o1	i	-12	-1.2	+	·	-0.57
CCOc1cc2c(cc1/C=C1/NC(=O)N(CC(=O)OC)C1=O)OCO2	i	-6	0.42	i	-27	0.42
CC(NCc1cc(Br)ccc1OCC(=O)NCc1ccccc1)c1ccccc1 (stereo not given)	i	-28	-0.95	+	-29	-2.5
CCN(CCNC(=O)C1CCCN(S(=O)(=O)CC)C1)c1ccccc1 (stereo not given)	i	-23	-0.17	i	-68	3.1*
Cc1ccc(C2=C(c3ccc([N+](=O)[O-])cc3)C(=O)OC2)cc1C	i	-15	-1.5	+	·	0.22
Cc1ccc(S(=O)(=O)NCCC(=O)NC2CCCC2)cc1	·	-23	1.3	+	·	0.18
CCN1/C(=C/c2ccc3cc(C)cc(C)c3[n+]2CC)Sc2cc(C)ccc21	·	0	6.9	?	-413	?
CC(=O)c1cc(C#N)c(N2CCCC2)nc1C	i	-27	-0.087	i	·	0.2
CCN(CC)c1ccc(/C=N/NC(=O)c2cccc(S(=O)(=O)Nc3ccccc3OC)c2)cc1	i	-38	-0.46	i	-12	-0.29
Cc1cccc(CSCCNC(=O)c2ccc(CN3CCOCC3)cc2)c1	i	-9	-0.32	i	71*	0.12
C/C(CCc1ccccc1)=N\NC(=O)CC(=O)NCCc1ccccc1	i	-27	0.2	i	-25	0.64
O=C(CSc1nnc(COc2ccccc2)n1Cc1ccco1)c1ccc(F)cc1	i	-2	-0.48	+	-42	0.55
Cc1nc(S/C(C(=O)O)=C2/C(=O)Nc3ccccc32)n[nH]1	i	1	-0.71	·	·	·
COc1ccc(NC(=S)N(CCCN2CCCC2)Cc2cccn2Cc2ccc(Cl)cc2)cc1Cl	i	-20	0.54	+	·	-3.8
CC1=C(C#N)c2nc(N)c(C#N)c(C)c2/C1=C\c1ccc(C)cc1	i	-9	1.8	+	-46	0.74
COc1ccc(-c2oc3ncnc(NCCN4CCOCC4)c3c2-c2ccc(OC)cc2)cc1	i	-33	0.83	+	·	0.74
CCC(C(=O)Nc1cc(C)on1)c1ccccc1 (stereo not given)	i	-16	-0.67	i	70*	0.26
O=S(=O)(CCSc1ccc(C(F)(F)F)cn1)c1ccc(Cl)cc1	i	-10	-0.99	·	·	0.33
CC1=C(C(=O)N2CCOCC2)C(c2ccc(Br)cc2)NC(=S)N1c1ccccc1 (stereo not given)	i	-29	-0.41	i	·	1.1
Cc1ccccc1OCc1nc(-c2ccc(NC(=O)c3ccc4c(c3)OCO4)cc2)no1	i	-30	-1	+	·	-1.7
CC1(C)CC(=O)C2=C(C1)N(c1ccc(F)cc1)C(=O)C2(NC(=O)c1ccccc1)C(F)(F)F (stereo not given)	i	-26	0.006	i	19	0.21
COc1ccc(CC(=O)Nc2cccc(SC)c2)cc1	i	-7	1.9	i	·	0.97
S=C(Nc1ccc(Br)cc1Cl)NN1CCOCC1	i	-26	0.45	i	·	-0.17
SMILES	HSV augment	Furin inhibitor	Dynein transport	Autophagy HCS	Insulin prom inh	Insulin prom up
Cc1cccc(OCCN2CSC(=S)N(C)C2)c1	i	-1	-0.88	+	·	-0.09
CCOC(=O)CC1C(=O)NCCN1S(=O)(=O)c1ccc(OC)cc1 (stereo not given)	i	-2	2.3	i	-24	-0.32
Cc1ccc(C)c(C(=O)COc2ccc(C)nc2[N+](=O)[O-])c1	i	-5	-4.3*	i	7	0.18
O=C(Nc1ccc(O)cc1)c1cccc(Oc2ccc([N+](=O)[O-])cc2)c1	i	-6	-0.11	i	-33	1.1
Cc1cc(S(=O)(=O)N2CCCC(C(=O)Nc3ccc(C(=O)O)cc3)C2)ccc1Cl (stereo not given)	i	-20	0.069	i	·	0.71
CC(=O)C1=NN(c2ccccc2)C(c2cccs2)N1c1ccccc1 (stereo not given)	1.5*	-11	-0.7	i	23	-0.65
CNC(=O)CSc1nc2[nH]ncc2c(=O)[nH]1	i	-14	0.0013	i	-67	-0.13
Cc1oc(-c2ccccc2F)nc1CN1CCC(C(=O)NC2CCCc3ccccc32)CC1 (stereo not given)	i	-15	0.061	i	86*	-0.76
O=C(O)c1ccc2c(=O)[nH]c(CCl)nc2c1	i	-27	1.2	i	·	0
COc1ccc(CN=C(C)c2c(C(F)(F)F)[nH]n(-c3nc4ccccc4s3)c2=O)cc1	i	-15	-0.26	+	23	-0.37
COc1ccc2nc(NC(=O)c3cc(S(=O)(=O)N4CCOCC4)ccc3C)sc2c1	i	-10	0.77	i	31	·
COC1=C(Nc2ccccc2OC)C(=O)c2ccccc2C1=O	i	-11	0.44	·	·	-0.28
O=C(CCN1CCC(c2ccccc2)C1)c1cccs1 (stereo not given)	i	-19	-0.68	i	35	0.26
Cc1c(C(=O)OCC(C)C)[nH]c2c1C(=O)CC(c1cccs1)C2 (stereo not given)	i	-11	0.021	i	-100	-0.45
COc1ccc2cc3c(N)nn(C(=O)C4CCC(C(C)(C)C)CC4)c3nc2c1 (stereo not given)	i	-9	-0.53	i	60*	0.03
CC(C)NC(=O)NC(=O)COC(=O)c1cccc(S(=O)(=O)N2CCCCC2)c1	i	-15	-0.14	i	0	4.6*
CCCOc1ccc(-c2nn(-c3ccccc3)cc2/C=C2\SC(=S)N(C3CCS(=O)(=O)C3)C2=O)cc1 (stereo not given)	i	12	-0.63	i	24	4.8*
CC1CCCN(Cc2c(O)ccc3c(=O)c(-c4nc5ccccc5s4)c(N)oc23)C1 (stereo not given)	i	-22	0.043	i	-27	·
Cc1ccc(NC(=O)CC2NCCNC2=O)cc1Cl (stereo not given)	i	-16	-0.74	i	5	·
CCOC(=O)N(C)OC(=O)Nc1ccc(Cl)c(Cl)c1	i	-22	-0.36	i	-73	1.1
CC1CN(C(=O)CCn2c(=O)oc3ccccc32)CC(C)O1 (stereo not given)	i	-10	1.8	i	·	8*
COC(=O)c1cn(NC(=O)C2COc3ccccc3O2)c(=O)c2ccccc12 (stereo not given)	i	-19	-0.27	i	·	2.1
Cc1ccc(NC(=S)c2nc3ccccc3[nH]2)cc1	i	-14	0.36	i	81*	-1.1
Cc1cc(/C=C2/C(=O)N(C)C(=S)N2C)c(C)n1C1CC1	i	-8	-0.26	i	-238	0.6
Cc1ccc(SCC(=O)Nc2ccc(S(=O)(=O)Nc3nccs3)cc2)cc1	i	-6	-0.85	+	·	0.15
COc1ccc(NC(=S)NC(NC(=O)c2ccccc2Cl)C(Cl)(Cl)Cl)c([N+](=O)[O-])c1 (stereo not given)	i	-18	-0.29	i	-13	·
Cc1cc(S(=O)(=O)N2CCCC2)ccc1OCC(=O)N1CCOCC1	i	-13	0.25	i	78*	-0.13
